# Experimental data published in ChEMBL document CHEMBL1795311, “Synthesis, antiproliferative activity, and mechanism of action of a series of 2-{[(2E)-3-phenylprop-2-enoyl]amino}benzamides” (Eur J Med Chem, 2011).
# What was measured:
# [1] = test system: IGROV-1; assay: Growth inhibition of human IGROV1 cells after 48 hrs by SRB assay; assay type: functional; conditions: IGROV-1, 48 h
# Method in brief: (§1)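 NCI DTP panel cells grown in RPMI 1640 with 5% FBS and 2 mM L-glutamine, preincubated 24 h, then given five concentrations (10-fold or ½-log dilutions from DMSO stock) for 48 h at 37 °C. Cells fixed with TCA, stained with SRB, absorbance read at 515 nm, with time-zero plates as reference.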
# [2] = test system: A498; assay: Growth inhibition of human A498 cells after 48 hrs by SRB assay; assay type: functional; conditions: A498, 48 h; method in brief: as §1
# [3] = test system: DU-145; assay: Growth inhibition of human DU145 cells after 48 hrs by SRB assay; assay type: functional; conditions: DU-145, 48 h; method in brief: as §1
# [4] = test system: COLO 205; assay: Growth inhibition of human COLO205 cells after 48 hrs by SRB assay; assay type: functional; conditions: COLO 205, 48 h; method in brief: as §1
# [5] = test system: SK-MEL-28; assay: Growth inhibition of human SK-MEL-28 cells after 48 hrs by SRB assay; assay type: functional; conditions: SK-MEL-28, 48 h
# Method in brief: (§2)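 Run by the NCI Developmental Therapeutics Program: cells in RPMI 1640 with 5% FBS and 2 mM L-glutamine, plated at 5000–40,000 cells/well and grown 24 h before dosing. Drug (DMSO stock) given at five concentrations for 48 h at 37 °C, 5% CO2. Adherent cells fixed with cold TCA, stained with 0.4% SRB and read at 515 nm. GI50, TGI and LC50 taken from the time-zero, control and treated absorbances.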
# [6] = test system: NCI-H23; assay: Growth inhibition of human NCI-H23 cells after 48 hrs by SRB assay; assay type: functional; conditions: NCI-H23, 48 h; method in brief: as §1
# [7] = test system: K562; assay: Antiproliferative activity against human K562 cells at 10 uM after 48 hrs by trypan blue assay; assay type: functional; conditions: K562, 48 h, read-out: GI
# [8] = test system: Malme-3M; assay: Growth inhibition of human MALME-3M cells after 48 hrs by SRB assay; assay type: functional; method in brief: as §1
# [9] = test system: PC-3; assay: Growth inhibition of human PC3 cells after 48 hrs by SRB assay; assay type: functional; conditions: PC-3, 48 h; method in brief: as §1
# [10] = test system: MDA-MB-435; assay: Growth inhibition of human MDA-MB-435 cells after 48 hrs by SRB assay; assay type: functional; conditions: MDA-MB-435, 48 h; method in brief: as §1
# [11] = test system: M14; assay: Growth inhibition of human M14 cells after 48 hrs by SRB assay; assay type: functional; conditions: M14, 48 h; method in brief: as §1
# [12] = test system: BT-549; assay: Growth inhibition of human BT549 cells after 48 hrs by SRB assay; assay type: functional; conditions: BT-549, 48 h; method in brief: as §1
# [13] = test system: NCI-H522; assay: Growth inhibition of human NCI-H522 cells after 48 hrs by SRB assay; assay type: functional; conditions: NCI-H522, 48 h; method in brief: as §1
# [14] = test system: SK-MEL-5; assay: Growth inhibition of human SK-MEL-5 cells after 48 hrs by SRB assay; assay type: functional; conditions: SK-MEL-5, 48 h; method in brief: as §2
# [15] = test system: MCF7; assay: Growth inhibition of human MCF7 cells after 48 hrs by SRB assay; assay type: functional; conditions: MCF7, 48 h; method in brief: as §1
# [16] = test system: SW-620; assay: Growth inhibition of human SW620 cells after 48 hrs by SRB assay; assay type: functional; conditions: SW-620, 48 h; method in brief: as §2
# [17] = test system: SF-295; assay: Growth inhibition of human SF295 cells after 48 hrs by SRB assay; assay type: functional; conditions: SF-295, 48 h; method in brief: as §1
# [18] = test system: MOLT-4; assay: Growth inhibition of human MOLT4 cells after 48 hrs by SRB assay; assay type: functional; conditions: MOLT-4, 48 h; method in brief: as §1
# [19] = test system: HCT-15; assay: Growth inhibition of human HCT15 cells after 48 hrs by SRB assay; assay type: functional; conditions: HCT-15, 48 h; method in brief: as §1
# [20] = test system: UO-31; assay: Growth inhibition of human UO31 cells after 48 hrs by SRB assay; assay type: functional; conditions: UO-31, 48 h; method in brief: as §2
# [21] = test system: SK-OV-3; assay: Growth inhibition of human SKOV3 cells after 48 hrs by SRB assay; assay type: functional; conditions: SK-OV-3, 48 h; method in brief: as §2
# [22] = test system: HL-60; assay: Growth inhibition of human HL60 cells after 48 hrs by SRB assay; assay type: functional; conditions: HL-60, 48 h; method in brief: as §1
# [23] = test system: KM12; assay: Growth inhibition of human KM12 cells after 48 hrs by SRB assay; assay type: functional; conditions: KM12, 48 h; method in brief: as §1
# [24] = test system: UACC-62; assay: Growth inhibition of human UACC62 cells after 48 hrs by SRB assay; assay type: functional; conditions: UACC-62, 48 h; method in brief: as §2
# [25] = test system: ACHN; assay: Growth inhibition of human ACHN cells after 48 hrs by SRB assay; assay type: functional; method in brief: as §1
# [26] = test system: CAKI-1; assay: Growth inhibition of human Caki1 cells after 48 hrs by SRB assay; assay type: functional; conditions: CAKI-1, 48 h; method in brief: as §1
# [27] = test system: SK-MEL-2; assay: Growth inhibition of human SK-MEL-2 cells after 48 hrs by SRB assay; assay type: functional; conditions: SK-MEL-2, 48 h; method in brief: as §2
# [28] = test system: SF-268; assay: Growth inhibition of human SF268 cells after 48 hrs by SRB assay; assay type: functional; conditions: SF-268, 48 h; method in brief: as §1
# [29] = test system: HOP-62; assay: Growth inhibition of human HOP62 cells after 48 hrs by SRB assay; assay type: functional; conditions: HOP-62, 48 h; method in brief: as §1
# [30] = test system: K562; assay: Growth inhibition of human K562 cells after 48 hrs by trypan blue assay; assay type: functional, cell-based; conditions: K562, 48 h
# [31] = test system: UACC-257; assay: Growth inhibition of human UACC257 cells after 48 hrs by SRB assay; assay type: functional; conditions: UACC-257, 48 h; method in brief: as §2
# [32] = test system: T47D; assay: Growth inhibition of human T47D cells after 48 hrs by SRB assay; assay type: functional; method in brief: as §2
# [33] = Growth inhibition of human Hs 578T cells after 48 hrs by SRB assay; assay type: functional; method in brief: as §1
# [34] = test system: SNB-75; assay: Growth inhibition of human SNB75 cells after 48 hrs by SRB assay; assay type: functional; conditions: SNB-75, 48 h; method in brief: as §2
# [35] = test system: NCI-H226; assay: Growth inhibition of human NCI-H226 cells after 48 hrs by SRB assay; assay type: functional; conditions: NCI-H226, 48 h; method in brief: as §1
# [36] = test system: NCI/ADR-RES; assay: Growth inhibition of human NCI/ADR-RES cells after 48 hrs by SRB assay; assay type: functional; method in brief: as §1
# [37] = test system: EKVX; assay: Growth inhibition of human EKVX cells after 48 hrs by SRB assay; assay type: functional; method in brief: as §1
# [38] = test system: U-251; assay: Growth inhibition of human U251 cells after 48 hrs by SRB assay; assay type: functional; conditions: U-251, 48 h; method in brief: as §2
# [39] = test system: CCRF-CEM; assay: Growth inhibition of human CCRF-CEM cells after 48 hrs by SRB assay; assay type: functional; method in brief: as §1
# [40] = test system: HOP-92; assay: Growth inhibition of human HOP92 cells after 48 hrs by SRB assay; assay type: functional; conditions: HOP-92, 48 h; method in brief: as §1
# [41] = test system: MDA-MB-468; assay: Growth inhibition of human MDA-MB-468 cells after 48 hrs by SRB assay; assay type: functional; conditions: MDA-MB-468, 48 h; method in brief: as §1
# [42] = test system: NCI-H460; assay: Growth inhibition of human NCI-H460 cells after 48 hrs by SRB assay; assay type: functional; conditions: NCI-H460, 48 h; method in brief: as §1
# [43] = test system: A549; assay: Growth inhibition of human A549 cells after 48 hrs by SRB assay; assay type: functional; conditions: A549, 48 h; method in brief: as §1
# [44] = test system: K562; assay: Growth inhibition of human K562 cells after 48 hrs by SRB assay; assay type: functional; conditions: K562, 48 h; method in brief: as §1
# [45] = test system: HCC 2998; assay: Growth inhibition of human HCC2998 cells after 48 hrs by SRB assay; assay type: functional; conditions: HCC 2998, 48 h; method in brief: as §1
# [46] = test system: OVCAR-3; assay: Growth inhibition of human OVCAR3 cells after 48 hrs by SRB assay; assay type: functional; conditions: OVCAR-3, 48 h; method in brief: as §1
# [47] = test system: OVCAR-5; assay: Growth inhibition of human OVCAR5 cells after 48 hrs by SRB assay; assay type: functional; conditions: OVCAR-5, 48 h; method in brief: as §1
# [48] = test system: HCT-116; assay: Growth inhibition of human HCT116 cells after 48 hrs by SRB assay; assay type: functional; conditions: HCT-116, 48 h; method in brief: as §1
# [49] = test system: HT-29; assay: Growth inhibition of human HT-29 cells after 48 hrs by SRB assay; assay type: functional; conditions: HT-29, 48 h; method in brief: as §1
# [50] = test system: 786-0; assay: Growth inhibition of human 786-0 cells after 48 hrs by SRB assay; assay type: functional; conditions: 786-0, 48 h; method in brief: as §1
# [51] = test system: SN12C; assay: Growth inhibition of human SN12C cells after 48 hrs by SRB assay; assay type: functional; method in brief: as §2
# [52] = test system: SNB-19; assay: Growth inhibition of human SNB19 cells after 48 hrs by SRB assay; assay type: functional; conditions: SNB-19, 48 h; method in brief: as §2
# [53] = test system: OVCAR-4; assay: Growth inhibition of human OVCAR4 cells after 48 hrs by SRB assay; assay type: functional; conditions: OVCAR-4, 48 h; method in brief: as §1
# [54] = test system: TK-10; assay: Growth inhibition of human TK10 cells after 48 hrs by SRB assay; assay type: functional; conditions: TK-10, 48 h; method in brief: as §2
# [55] = test system: OVCAR-8; assay: Growth inhibition of human OVCAR8 cells after 48 hrs by SRB assay; assay type: functional; conditions: OVCAR-8, 48 h; method in brief: as §1
# [56] = test system: MDA-MB-231; assay: Growth inhibition of human MDA-MB-231 cells after 48 hrs by SRB assay; assay type: functional; conditions: MDA-MB-231, 48 h; method in brief: as §1
# [57] = test system: LOX IMVI; assay: Growth inhibition of human LOXIMVI cells after 48 hrs by SRB assay; assay type: functional; method in brief: as §1
# [58] = test system: SF-539; assay: Growth inhibition of human SF539 cells after 48 hrs by SRB assay; assay type: functional; conditions: SF-539, 48 h; method in brief: as §1
structure (smiles),measurement,setting,value
Cc1ccc(NC(=O)/C=C/c2ccccc2)c(C(N)=O)c1,GI50,[1],4.37 µM
same,GI50,[2],5.56 µM
same,GI50,[3],3.66 µM
same,GI50,[4],1.84 µM
same,GI50,[5],5.24 µM
same,GI50,[6],3.38 µM
same,inhibition of growth at 10 µM,[7],65.4%
same,GI50,[8],7.59 µM
same,GI50,[9],3.97 µM
same,GI50,[10],0.66 µM
same,GI50,[11],2.35 µM
same,GI50,[12],4.88 µM
same,GI50,[13],2.83 µM
same,GI50,[14],1.01 µM
same,GI50,[15],3.48 µM
same,GI50,[16],3.3 µM
same,GI50,[17],3.14 µM
same,GI50,[18],3.56 µM
same,GI50,[19],3.77 µM
same,GI50,[20],9.62 µM
same,GI50,[21],2.79 µM
same,GI50,[22],1.77 µM
same,GI50,[23],2.94 µM
same,GI50,[24],3.77 µM
same,GI50,[25],13.5 µM
same,GI50,[26],8.92 µM
same,GI50,[27],4.75 µM
same,GI50,[28],10.9 µM
same,GI50,[29],7.74 µM
same,IC50,[30],5.5 µM
same,GI50,[31],17 µM
same,GI50,[32],4.2 µM
same,GI50,[33],1.94 µM
same,GI50,[34],3.18 µM
same,GI50,[35],7.28 µM
same,GI50,[36],2.79 µM
same,GI50,[37],5.18 µM
same,GI50,[38],4.13 µM
same,GI50,[39],2.36 µM
same,GI50,[40],11.4 µM
same,GI50,[41],3.12 µM
same,GI50,[42],3.59 µM
same,GI50,[43],5.81 µM
same,GI50,[44],1.11 µM
same,GI50,[45],6.45 µM
same,GI50,[46],2.18 µM
same,GI50,[47],8.2 µM
same,GI50,[48],3.2 µM
same,GI50,[49],2.31 µM
same,GI50,[50],4 µM
same,GI50,[51],9.63 µM
same,GI50,[52],5.69 µM
same,GI50,[53],11.4 µM
same,GI50,[54],25.8 µM
same,GI50,[55],7.49 µM
same,GI50,[56],7.26 µM
same,GI50,[57],7.65 µM
same,GI50,[58],2.05 µM
